{"source": "ChEMBL document CHEMBL5674889", "about": "“Enhanced JunD/RSK3 signalling due to loss of BRD4/FOXD3/miR-548d-3p axis determines BET inhibition resistance” (2020)", "key": {"BT-549 [1]": {"tested_on": "BT-549", "assay": "Antiproliferative activity in human BT-549 cells assessed as cell growth in the presence of miR-548d-3p at 1 uM by CCK-8 assay", "type": "functional, cell-based", "outline": "(§1)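 BLBC cells transfected with miR-548d-3p mimic or inhibitor, with or without JQ1; growth read by CCK-8 assay relative to DMSO-treated control, seeded at 3000/well. Triplicates, mean ± SD, one-way ANOVA.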"}, "MDA-MB-231 [2]": {"tested_on": "MDA-MB-231", "assay": "Antiproliferative activity in human MDA-MB-231 cells assessed as cell growth in the presence of gefitinib at 1 uM by CellTiter-Glo luminescent cell viability assay", "type": "functional, cell-based", "outline": "(§2)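 BLBC cells seeded at 3000/well, adhered overnight, then exposed to JQ1 (1 μM) with or without an EGFR inhibitor (1 μM) for 48 h; control and RPS6KA2-shRNA clones tested. Viability by CellTiter-Glo luminescence, background-subtracted and normalized to DMSO-treated control; triplicates, mean ± SD, one-way ANOVA against JQ1 alone.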"}, "BT-549 [3]": {"tested_on": "BT-549", "assay": "Antiproliferative activity in human RPS6KA2-knockdown BT-549 cells assessed as cell growth at 1 uM by CCK-8 assay", "type": "functional, cell-based"}, "BT-549 [4]": {"tested_on": "BT-549", "assay": "Induction of apoptosis in human RPS6KA2-knockdown BT-549 cells at 1 uM by FACS assay", "type": "functional, cell-based", "outline": "(§3)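 Stable clones (vector, RSK3-overexpressing or RPS6KA2-knockdown) treated ± JQ1 1 μM. Cells washed twice in PBS, resuspended at 1 × 10^6 cells/ml in binding buffer, stained with Annexin V-FITC and propidium iodide for 10 min at room temperature in the dark, then read by flow cytometry. Three independent experiments; one-way ANOVA.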"}, "MDA-MB-231 [5]": {"tested_on": "MDA-MB-231", "assay": "Inhibition of FOXD3/-BRD4 protein-protein interaction in human MDA-MB-231 cells at 1 uM by Co-immunoprecipitation analysis", "type": "cell-based", "outline": "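Endogenous FOXD3 or BRD4 pulled down from MDA-MB-231 lysates with specific antibodies; partner detected by western blot.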"}, "MDA-MB-231 [6]": {"tested_on": "MDA-MB-231", "assay": "Effect on human BRD4-knockdown MDA-MB-231 cells assessed as miR-548d-3p expression at 1 uM by real-time PCR analysis", "type": "functional, cell-based"}, "BT-549 [7]": {"tested_on": "BT-549", "assay": "Effect on JUND dependent RPS6KA2 transcription in human JUND-knockdown BT-549 cells assessed reduction in transcription level at 1 uM by ChIP-RT-PCR analysis", "type": "functional, cell-based", "outline": "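ChIP-qPCR used ~1 × 10^6 cross-linked JUND-knockdown or control cells treated with DMSO or 1 μM for 6 h. Immunoprecipitated DNA was quantified by real-time PCR with primers specific to the RPS6KA2 enhancer. Non-specific primers downstream of the gene 3′ end served as control.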"}, "MDA-MB-231 [8]": {"tested_on": "MDA-MB-231", "assay": "Effect on human MDA-MB-231 cells assessed as RSK3 protein expression at 1 uM for 24 hrs by Western blot analysis", "type": "functional, cell-based", "outline": "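Western blot for RSK3 in MDA-MB-231 and BT549 cells treated with DMSO or 1 μM for 0, 12 and 24 h. Antibody used at 1:1000.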"}, "MDA-MB-231 [9]": {"tested_on": "MDA-MB-231", "assay": "Antiproliferative activity in human MDA-MB-231 cells assessed as cell growth in the presence of lapatinib at 1 uM by CellTiter-Glo luminescent cell viability assay", "type": "functional, cell-based", "outline": "as §2"}, "MDA-MB-231 [10]": {"tested_on": "MDA-MB-231", "assay": "Induction of apoptosis in human MDA-MB-231 cells expressing vector control assessed as necrotic cells at 1 uM by Annexin V-FITC flow cytometric analysis (reference value: 1.67%)", "type": "functional", "outline": "as §3"}, "MDA-MB-231 [11]": {"tested_on": "MDA-MB-231", "assay": "Effect on human JUND-overexpressing MDA-MB-231 cells assessed as RSK3 protein expression at 1 uM by Western blot analysis", "type": "functional, cell-based", "outline": "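RSK3 and JunD were probed by western blot in JUND-knockdown or JUND-overexpressing stable clones and their controls, all selected with puromycin 1.0 μg/ml. Antibodies used at 1:1000.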"}, "MDA-MB-231 [12]": {"tested_on": "MDA-MB-231", "assay": "Antiproliferative activity in human MDA-MB-231 cells assessed as cell growth in the presence of erlotinib at 1 uM by CellTiter-Glo luminescent cell viability assay", "type": "functional, cell-based", "outline": "as §2"}, "MDA-MB-231 [13]": {"tested_on": "MDA-MB-231", "assay": "Antiproliferative activity in human MDA-MB-231 cells assessed as cell growth in the presence of osimertinib at 1 uM by CellTiter-Glo luminescent cell viability assay", "type": "functional, cell-based", "outline": "as §2"}, "BT-549 [14]": {"tested_on": "BT-549", "assay": "Effect on human RPS6KA2 knockdown BT-549 cells assessed as RSK3 protein expression at 1 uM for 24 hrs by Western blot analysis", "type": "functional, cell-based"}, "BT-549 [15]": {"tested_on": "BT-549", "assay": "Antiproliferative activity in human FOXD3-knockdown BT-549 cells assessed as cell growth at 1 uM by CCK-8 assay", "type": "functional, cell-based"}, "MDA-MB-231 [16]": {"tested_on": "MDA-MB-231", "assay": "Cytotoxicity in human RSK3-overexpressing MDA-MB-231 cells assessed as cell viability at 1 uM for 48 hrs by CellTiter-Glo luminescent cell viability assay", "type": "functional, cell-based", "outline": "(§4)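 CellTiter-Glo viability: stable overexpressing or shRNA clones (puromycin 1.0 μg/ml selection) seeded 3000 cells/well, adhered overnight, then exposed to 1 μM for 48 h. Luminescence is background-subtracted and normalised to DMSO-treated control. Triplicates, mean ± SD, one-way ANOVA. MDA-MB-231 cells are kept in DMEM and BT549 in RPMI-1640, each with 10% FBS.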"}, "BT-549 [17]": {"tested_on": "BT-549", "assay": "Antiproliferative activity in human JUND-knockdown BT-549 cells assessed as cell viability at 1 uM by CellTiter-Glo luminescent cell viability assay", "type": "functional, cell-based", "outline": "(§5)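 Stable JUND-knockdown (shRNA, puromycin 1.0 μg/ml selection) or JUND-overexpressing clones and vector controls, seeded 3000 cells/well and adhered overnight, then given DMSO or JQ1 (1 μM) for 48 h. Read-out CellTiter-Glo luminescence normalized to DMSO control; triplicates, mean ± SD, one-way ANOVA.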"}, "MDA-MB-231 [18]": {"tested_on": "MDA-MB-231", "assay": "Antiproliferative activity in human RPS6KA2-knockdown MDA-MB-231 cells assessed as cell viability at 1 uM for 48 hrs by CellTiter-Glo luminescent cell viability assay", "type": "functional, cell-based", "outline": "as §4"}, "BT-549 [19]": {"tested_on": "BT-549", "assay": "Antiproliferative activity in human BT-549 cells assessed as cell growth in the presence of miR-548d-3p inhibitor at 1 uM by CCK-8 assay", "type": "functional, cell-based", "outline": "as §1"}, "MDA-MB-231 [20]": {"tested_on": "MDA-MB-231", "assay": "Antiproliferative activity in human JUND-knockdown MDA-MB-231 cells assessed as stronger tumor sphere formation at 1 uM by tumor sphere assay", "type": "functional, cell-based"}, "HEK-293T": {"tested_on": "HEK-293T", "assay": "Effect on human HEK293T cells transfected with BRD4 assessed as decrease in luciferase activity at 1 uM for 6 hrs by Luciferase reporter assay", "type": "functional, cell-based"}, "BT-549 [21]": {"tested_on": "BT-549", "assay": "Antiproliferative activity in human JUND-overexpressing BT-549 cells assessed as cell viability at 1 uM by CellTiter-Glo luminescent cell viability assay", "type": "functional, cell-based", "outline": "as §5"}, "MDA-MB-231 [22]": {"tested_on": "MDA-MB-231", "assay": "Antiproliferative activity in human MDA-MB-231 cells assessed as inhibited cell growth at 1 uM by CCK-8 assay", "type": "functional, cell-based"}, "BT-549 [23]": {"tested_on": "BT-549", "assay": "Antiproliferative activity in human BT-549 cells assessed as cell growth in the presence of erlotinib at 1 uM by CellTiter-Glo luminescent cell viability assay", "type": "functional, cell-based", "outline": "as §2"}, "MDA-MB-231 [24]": {"tested_on": "MDA-MB-231", "assay": "Induction of apoptosis in human MDA-MB-231 cells assessed as caspase-3 cleavage in the presence of osimertinib at 1 uM by Western blotting analysis", "type": "functional, cell-based"}, "MDA-MB-231 [25]": {"tested_on": "MDA-MB-231", "assay": "Antiproliferative activity in human MDA-MB-231 cells assessed as cell growth in the presence of EAI045 at 1 uM by CellTiter-Glo luminescent cell viability assay", "type": "functional, cell-based", "outline": "as §2"}}, "note": "Calls of active or inactive are those of the source. The rule behind the calls is not given here.", "data": [{"smiles": "Cc1sc2c(c1C)C(c1ccc(Cl)cc1)=N[C@@H](CC(=O)OC(C)(C)C)c1nnc(C)n1-2", "values": [{"measurement": "Activity", "setting": "BT-549 [1]", "value": "Active"}, {"measurement": "Activity", "setting": "MDA-MB-231 [2]", "value": "Active"}, {"measurement": "Activity", "setting": "BT-549 [3]", "value": "Active"}, {"measurement": "Activity", "setting": "BT-549 [4]", "value": "Active"}, {"measurement": "inhibition", "setting": "MDA-MB-231 [5]", "value": "Active"}, {"measurement": "Activity", "setting": "MDA-MB-231 [6]", "value": "Active"}, {"measurement": "Activity", "setting": "BT-549 [7]", "value": "Active"}, {"measurement": "Activity", "setting": "MDA-MB-231 [8]", "value": "Active"}, {"measurement": "Activity", "setting": "MDA-MB-231 [9]", "value": "Active"}, {"measurement": "Activity", "setting": "MDA-MB-231 [10]", "value": 1.54, "unit": "%"}, {"measurement": "Activity", "setting": "MDA-MB-231 [11]", "value": "Active"}, {"measurement": "Activity", "setting": "MDA-MB-231 [12]", "value": "Active"}, {"measurement": "Activity", "setting": "MDA-MB-231 [13]", "value": "Active"}, {"measurement": "Activity", "setting": "BT-549 [14]", "value": "Active"}, {"measurement": "Activity", "setting": "BT-549 [15]", "value": "Active"}, {"measurement": "Activity", "setting": "MDA-MB-231 [16]", "value": "Active"}, {"measurement": "Activity", "setting": "BT-549 [17]", "value": "Active"}, {"measurement": "Activity", "setting": "MDA-MB-231 [18]", "value": "Active"}, {"measurement": "Activity", "setting": "BT-549 [19]", "value": "Active"}, {"measurement": "Activity", "setting": "MDA-MB-231 [20]", "value": "Active"}, {"measurement": "Activity", "setting": "HEK-293T", "value": "Active"}, {"measurement": "Activity", "setting": "BT-549 [21]", "value": "Active"}, {"measurement": "Activity", "setting": "MDA-MB-231 [22]", "value": "Active"}, {"measurement": "Activity", "setting": "BT-549 [23]", "value": "Active"}, {"measurement": "Activity", "setting": "MDA-MB-231 [24]", "value": "Active"}, {"measurement": "Activity", "setting": "MDA-MB-231 [25]", "value": "Active"}]}]}
